Experiments:
[1] = tested on: Human immunodeficiency virus 1; assay: Antiviral activity against HIV-1 LAI harboring wild type reverse transcriptase infected in human MT4 cells after 5 days by MTT assay; type: functional, organism-based; details: Human immunodeficiency virus 1, LAI, MT4, 120 h
In short: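 MT4 cells were kept in RPMI 1640 with 10% fetal calf serum and antibiotics at 37 °C, 5% CO2. A range of compound concentrations was incubated with HIV-1 LAI at 200 CCID50/well and 30000 MT4 cells/well for 5 days at 37 °C. Cell viability was read by MTT, and IC50 was the concentration giving 50% infection versus the drug-free control.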

[2] = Selectivity index, ratio of CC50 for human MT4 cells to IC50 for HIV-1 LAI harboring wild type reverse transcriptase infected in human MT4 cells; type: functional
In short: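 Cytotoxicity was measured in mock-infected MT4 cultures (30000 cells/well) given the same compound concentration range, run in parallel with the infected cultures for 5 days at 37 °C, 5% CO2, with MTT viability. CC50 was the concentration reducing viability by 50% versus the drug-free control. SI was CC50 divided by IC50 against HIV-1 LAI.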

[3] = tested on: Human immunodeficiency virus 1; assay: Antiviral activity against HIV1 HXB2 harboring K103N mutant reverse transcriptase infected in human MT4 cells after 5 days by MTT assay; type: functional, organism-based; details: Human immunodeficiency virus 1, HXB2, MT4, 120 h
In short: (§1)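 Mutant viruses were made by recombining the mutant PR-RT sequence into a PR-RT-deleted HIV-1 HXB2 proviral clone. MT4 cells were grown in RPMI 1640 with 10% FCS and antibiotics. Virus at 200 CCID50/well and 30000 cells/well were incubated with varied compound concentrations for 5 days at 37 °C, 5% CO2. MTT viability gave IC50, the concentration giving 50% infection versus the drug-free control.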

[4] = tested on: Human immunodeficiency virus 1; assay: Antiviral activity against HIV1 HXB2 harboring Y181C mutant reverse transcriptase infected in human MT4 cells after 5 days by MTT assay; type: functional, organism-based; details: Human immunodeficiency virus 1, HXB2, MT4, 120 h; in short: as §1
[5] = tested on: Human immunodeficiency virus 1; assay: Antiviral activity against HIV1 HXB2 harboring Y188L mutant reverse transcriptase infected in human MT4 cells after 5 days by MTT assay; type: functional, organism-based; details: Human immunodeficiency virus 1, HXB2, MT4, 120 h; in short: as §1
[6] = tested on: Human immunodeficiency virus 1; assay: Antiviral activity against HIV1 HXB2 harboring 100I mutant reverse transcriptase infected in human MT4 cells after 5 days by MTT assay; type: functional, organism-based; details: Human immunodeficiency virus 1, HXB2, MT4, 120 h; in short: as §1
[7] = tested on: Human immunodeficiency virus 1; assay: Antiviral activity against HIV1 HXB2 harboring 101E mutant reverse transcriptase infected in human MT4 cells after 5 days by MTT assay; type: functional, organism-based; details: Human immunodeficiency virus 1, HXB2, MT4, 120 h; in short: as §1
[8] = tested on: Human immunodeficiency virus 1; assay: Antiviral activity against HIV1 HXB2 harboring 106A mutant reverse transcriptase infected in human MT4 cells after 5 days by MTT assay; type: functional, organism-based; details: Human immunodeficiency virus 1, HXB2, MT4, 120 h; in short: as §1
[9] = tested on: Human immunodeficiency virus 1; assay: Antiviral activity against HIV1 HXB2 harboring 138K mutant reverse transcriptase infected in human MT4 cells after 5 days by MTT assay; type: functional, organism-based; details: Human immunodeficiency virus 1, HXB2, MT4, 120 h; in short: as §1
[10] = tested on: Human immunodeficiency virus 1; assay: Antiviral activity against HIV1 HXB2 harboring 179E mutant reverse transcriptase infected in human MT4 cells after 5 days by MTT assay; type: functional, organism-based; details: Human immunodeficiency virus 1, HXB2, MT4, 120 h; in short: as §1
[11] = tested on: Human immunodeficiency virus 1; assay: Antiviral activity against HIV1 HXB2 harboring 190A mutant reverse transcriptase infected in human MT4 cells after 5 days by MTT assay; type: functional, organism-based; details: Human immunodeficiency virus 1, HXB2, MT4, 120 h; in short: as §1
[12] = tested on: Human immunodeficiency virus 1; assay: Antiviral activity against HIV1 HXB2 harboring 190S mutant reverse transcriptase infected in human MT4 cells after 5 days by MTT assay; type: functional, organism-based; details: Human immunodeficiency virus 1, HXB2, MT4, 120 h; in short: as §1
[13] = tested on: Human immunodeficiency virus 1; assay: Antiviral activity against HIV1 HXB2 harboring 227C mutant reverse transcriptase infected in human MT4 cells after 5 days by MTT assay; type: functional, organism-based; details: Human immunodeficiency virus 1, HXB2, MT4, 120 h; in short: as §1
[14] = tested on: Human immunodeficiency virus 1; assay: Antiviral activity against HIV1 HXB2 harboring 100I and K103N mutant reverse transcriptase infected in human MT4 cells after 5 days by MTT assay; type: functional, organism-based; details: Human immunodeficiency virus 1, HXB2, MT4, 120 h; in short: as §1
[15] = tested on: Human immunodeficiency virus 1; assay: Antiviral activity against HIV1 HXB2 harboring 101E and K103N mutant reverse transcriptase infected in human MT4 cells after 5 days by MTT assay; type: functional, organism-based; details: Human immunodeficiency virus 1, HXB2, MT4, 120 h; in short: as §1
[16] = tested on: Human immunodeficiency virus 1; assay: Antiviral activity against HIV1 HXB2 harboring K103N and Y181C mutant reverse transcriptase infected in human MT4 cells after 5 days by MTT assay; type: functional, organism-based; details: Human immunodeficiency virus 1, HXB2, MT4, 120 h; in short: as §1
[17] = tested on: Human immunodeficiency virus 1; assay: Antiviral activity against HIV1 HXB2 harboring 227L and 106A mutant reverse transcriptase infected in human MT4 cells after 5 days by MTT assay; type: functional, organism-based; details: Human immunodeficiency virus 1, HXB2, MT4, 120 h; in short: as §1
[18] = tested on: Human immunodeficiency virus 1; assay: Ratio of efavirenz IC50 to compound IC50 for HIV1 HXB2 harboring 100I and K103N mutant reverse transcriptase infected in human MT4 cells; type: functional
[19] = tested on: Human immunodeficiency virus 1; assay: Ratio of efavirenz IC50 to compound IC50 for HIV1 HXB2 harboring Y188L mutant reverse transcriptase infected in human MT4 cells; type: functional
[20] = tested on: Human immunodeficiency virus 1; assay: Ratio of efavirenz IC50 to compound IC50 for HIV1 HXB2 harboring K103N mutant reverse transcriptase infected in human MT4 cells; type: functional
[21] = tested on: Human immunodeficiency virus 1; assay: Ratio of compound IC50 to efavirenz IC50 for HIV1 HXB2 harboring Y181C mutant reverse transcriptase infected in human MT4 cells; type: functional

Structure (SMILES) | IC50 [1] | Ratio CC50/IC50 [2] | IC50 [3] | IC50 [4] | IC50 [5] | IC50 [6] | IC50 [7] | IC50 [8] | IC50 [9] | IC50 [10] | IC50 [11] | IC50 [12] | IC50 [13] | IC50 [14] | IC50 [15] | IC50 [16] | IC50 [17] | other results
Cc1cc(C)cc(Oc2c(CSCc3ccco3)c(C)[nH]c(=O)c2I)c1 | 1.25 nM | >79433 | 1 nM | 5 nM | 31.6 nM | 6.31 nM | 6.31 nM | 1.58 nM | 1.25 nM | 1 nM | 3.16 nM | 1.25 nM | 39.8 nM | 31.6 nM | 3.98 nM | 5.01 nM | 125 nM | 
CCSCc1c(C)[nH]c(=O)c(I)c1Oc1cc(C)cc(C)c1 | 1.25 nM | >79433 | 6.3 nM | 6.3 nM | 31.6 nM | 7.94 nM | 19.9 nM | 7.94 nM | 25.1 nM | 10 nM | 19.9 nM | 10 nM | 199 nM | 15.8 nM | 19.9 nM | 19.9 nM | 125 nM | 
Cc1cc(C)cc(Sc2c(Cn3ncnn3)c(C)[nH]c(=O)c2I)c1 | 0.63 nM | >158489 | 1.25 nM | 10 nM | 31.6 nM | 1.25 nM | 3.3 nM | 0.6 nM | 2.6 nM | 0.8 nM | 1 nM | 0.3 nM | 50.1 nM | 3.98 nM | 5 nM | 32.9 nM | 50.1 nM | 
Cc1cc(C)cc(Sc2c(Cn3cnnn3)c(C)[nH]c(=O)c2I)c1 | 1.25 nM | >79433 | 0.31 nM | 7.9 nM | 15.8 nM | 0.79 nM | 1.4 nM | 0.5 nM | 1.1 nM | 0.8 nM | 0.9 nM | 0.2 nM | 31.6 nM | 1.25 nM | 1 nM | 6.8 nM | 39.8 nM | Ratio IC50 [18]: 1000
Cc1cc(C)cc(Oc2c(CSCc3csc(C)n3)c(C)[nH]c(=O)c2I)c1 | 1 nM | >100000 | 1 nM | 6.3 nM | 7.9 nM | 3.16 nM |  |  |  |  |  |  | 39.8 nM | 158 nM |  |  |  | EC50 [17]: 158 nM
CCc1c(C)[nH]c(=O)c(N(C)C)c1C(=O)c1cc(C)cc(C)c1 | 3.98 nM | 2512 | 10 nM | 63.1 nM | 158 nM | 6.31 nM | 7.94 nM | 6.31 nM | 6.31 nM | 2.51 nM | 12.6 nM | 3.98 nM | 631 nM | 39.8 nM | 12.6 nM | 158 nM | 398 nM | 
Cc1cc(C)cc(Oc2c(Cn3cnnn3)c(C)[nH]c(=O)c2I)c1 | 0.79 nM | >100000 | 1.4 nM | 5.9 nM | 10.3 nM | 4 nM | 4 nM | 2 nM | 3.9 nM | 1.4 nM | 3.7 nM | 0.4 nM | 2.6 nM | 4.7 nM | 4.6 nM | 17.4 nM | 3.8 nM | 
CCc1c(C)[nH]c(=O)c(I)c1Oc1cc(C)cc(C)c1 |  | 9000 |  |  |  | 6.31 nM | 6.31 nM | 5.01 nM | 3.98 nM | 1.99 nM |  | 1.99 nM | 63.1 nM |  | 15.8 nM |  | 398 nM | Ratio IC50 [19]: 3; Ratio IC50 [20]: 10; Ratio IC50 [21]: 10
Cc1cc(C)cc(Oc2c(Cn3ccnc3)c(C)[nH]c(=O)c2I)c1 | 1.99 nM | >50118 | 2.51 nM | 10 nM | 31.6 nM | 6.31 nM | 9.2 nM | 3.7 nM | 11.2 nM | 5.1 nM | 8 nM | 2.2 nM |  | 23.7 nM | 28.6 nM | 71.2 nM |  | 
